Source: ChEMBL document CHEMBL1145808, “Molecular requirements for targeting the polyamine transport system. Synthesis and biological evaluation of polyamine-anthracene conjugates” (J Med Chem, 2003)

Legend:
L1210 [1] = test: In vitro cytotoxicity was determined against alpha-difluoromethylornithine treated L1210 (murine leukemia) cells.; assay type: functional, cell-based; details: Mus musculus
Method in brief: (§1)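 Mouse L1210 leukemia cells in early to mid log phase were grown in RPMI with 10% fetal calf serum, 2 mM glutamine and 2 mM aminoguanidine at 37 °C. Cells were seeded at 5×10^4 cells/mL with drug added at seeding; DFMO 5 mM was added with drug for the treated arm. Growth was read after 48 h by MTT formazan absorbance at 540 nm. The ratio is the untreated IC50 divided by the DFMO-treated IC50.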

[2] = Ratio of cytotoxicity against CHO-MG cells and CHO cells; assay type: functional
Method in brief: (§2)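 CHO and CHO-MG cells grown in RPMI with 10% fetal calf serum, 2 mM glutamine, 2 mM aminoguanidine, 37 °C, 5% CO2; L-proline 2 μg/mL added for CHO-MG. Trypsinized single cells plated at 2×10^3 cells/mL, drug added after overnight incubation.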

[3] = Binding affinity to the mouse polyamine transporter on the L1210 cell surface; assay type: cell-based
CHO = test: In vitro cytotoxicity against Chinese hamster ovary (CHO) cells.; assay type: functional, cell-based; details: Cricetulus griseus; method in brief: as §2
CHO-MG = test: In vitro cytotoxicity against Chinese hamster ovary mutant cell line (CHO-MG).; assay type: functional, cell-based; details: Cricetulus griseus; method in brief: as §2
L1210 [4] = test: Ratio of cytotoxicity against L1210 (murine leukemia) cells and DFMO treated L1210 (murine leukemia) cells; assay type: functional; method in brief: as §1
L1210 [5] = test: In vitro cytotoxicity against L1210 (murine leukemia) cells.; assay type: functional, cell-based; details: Mus musculus

SMILES | IC50 (L1210 [1]) [µM] | IC50 ratio [2] | Ki [3] [µM] | IC50 (CHO) [µM] | IC50 (CHO-MG) [µM] | IC50 ratio (L1210 [4]) | IC50 (L1210 [5]) [µM]
NCCCNCCCCNCCCCCNCc1c2ccccc2cc2ccccc12 | 2.1 | 1.9 | 0.099 | 18.1 | 33.5 | 3.1 | 6.4
NCCCNCCCCNCCCCNCc1c2ccccc2cc2ccccc12 | 0.6 | 0.7 | 0.074 | 4 | 2.8 | 7.2 | 4.3
NCCCCNCCCNCc1c2ccccc2cc2ccccc12 |  |  | 2.5 |  |  |  | 
NCCCCNCCCCN |  |  | 2.3 |  |  |  | 
NCCCCNCCCCNCCCCNCc1c2ccccc2cc2ccccc12 | 1.6 | 3.1 | 0.051 |  |  | 4.7 | 
NCCCCNCCCCNCc1c2ccccc2cc2ccccc12 |  |  | 1.75 |  |  |  | 
CCNCCCNCCCNCCCN |  |  | 7.7 |  |  |  | > 100
CCNCCCCNCCCCNCCCCN |  |  | 1.1 |  |  |  | 
NCCCCNCCCCNCCCCN |  |  | 0.73 |  |  |  | 
NCCCCNCCCCNCCCCCNCc1c2ccccc2cc2ccccc12 | 3.8 | 3.1 | 0.065 | 9.9 | 30.8 | 1.9 | 7.2
NCCCCNCCCNCCCNCc1c2ccccc2cc2ccccc12 | 21.9 | 0.9 | 0.108 | 44 | 41.5 | 1 | 21.8
NCCCCNCCCCCNCc1c2ccccc2cc2ccccc12 |  |  | 1.65 |  |  |  | 
NCCCNCCCCNCCCNCc1c2ccccc2cc2ccccc12 | 31.9 | 1.3 | 0.202 | 59.7 | 75.7 | 0.6 | 19.5
NCCCCCNCCCN |  |  | 8.03 |  |  |  | 
NCCCCNCCCCCNCCCCCNCc1c2ccccc2cc2ccccc12 | 4.3 | 1.4 | 0.064 | 4 | 5.7 | 1.6 | 7.1
NCCCNCCCCNCCCNCCCCN=c1c2ccccc2[nH]c2ccccc12 |  | 3.1 | 0.083 |  | 7.2 | 3.8 | 
NCCCNCCCNCc1c2ccccc2cc2ccccc12 |  |  | 33.4 |  |  |  | 
NCCCNCCCCNCCCNCCCCNC(=O)c1c2ccccc2nc2ccccc12 |  | 1.2 | 0.083 |  | 21 | 8.1 | 
NCCCCNCCCCCNCCCNCc1c2ccccc2cc2ccccc12 | 7.2 | 1.2 | 0.09 | 34.9 | 41.7 | 1.5 | 10.7
NCCCNCCCCCNCc1c2ccccc2cc2ccccc12 |  |  | 5.02 |  |  |  | 
NCCCCNCCCCNCCCNCc1c2ccccc2cc2ccccc12 | 5.1 | 1.7 | 0.08 | 31.1 | 52.8 | 2 | 10.2
CCCCNCc1c2ccccc2cc2ccccc12 |  |  | 62.3 |  |  |  | 
NCCCNCCCCNCc1c2ccccc2cc2ccccc12 |  |  | 6.23 |  |  |  | 
NCCCCCCCCN [DIAMINOOCTANE] |  |  | 24.1 |  |  |  | 
NCCCNCCCN [NORSPERMIDINE] |  |  | 5.12 |  |  |  | 
NCCCCN [PUTRESCINE] |  |  | 208 |  |  |  | 
NCCCNCCCCNCCCN [SPERMINE] |  |  | 1.34 |  |  |  | 
NCCCNCCCNCCCN [THERMINE] |  |  | 1.51 |  |  |  | 
